Experimental data from ChEMBL document CHEMBL2034857, “Discovery of the macrocycle (9E)-15-(2-(pyrrolidin-1-yl)ethoxy)-7,12,25-trioxa-19,21,24-triaza-tetracyclo[18.3.1.1(2,5).1(14,18)]hexacosa-1(24),2,4,9,14(26),15,17,20,22-nonaene (SB1578), a potent inhibitor of janus kinase 2/fms-like tyrosine kinase-3 (JAK2/FLT3) for the treatment of rheumatoid …” (J Med Chem, 2012).

Assays:
[1] = Antiproliferative activity against human SET2 cells expressing JAK2 V617F mutan; type: functional, cell-based; conditions: SET-2
Mus musculus = test: Antiarthritic activity in B10/R3 mouse immunized with bovine type2 collagen in Freund's complete adjuvant assessed as inhibition of increase in clinical arthritic scores at 105 mg/kg, po administered bid for 10 days measured for 10 days; type: functional; conditions: B10/R3, 240 h
[2] = target: Cyclin-dependent kinase 2 (Homo sapiens, UniProt P24941); test: Inhibition of recombinant CDK2 using RbING as substrate after 2 hrs by luminometric assay
[3] = Kinetic solubility in PBS buffer at pH 7; type: physicochemical; conditions: read-out: Kinetic_solubility
Cytochrome P450 3A4 [4] = target: T1, Cytochrome P450 3A4 (Homo sapiens, UniProt P08684); test: Inhibition of CYP3A4 in human liver microsomes using testosterone as substrate by LC-MS/MS analysis; type: ADME, Microsome
Cytochrome P450 2D6 [5] = target: T2, Cytochrome P450 2D6 (Homo sapiens, UniProt P10635); test: Inhibition of CYP2D6 in human liver microsomes using dextromethorphan as substrate by LC-MS/MS analysis; type: ADME, Microsome
[6] = Half life in mouse liver microsomes; type: ADME, Microsome
BaF3 = test: Antiproliferative activity against mouse BAF3 cells expressing JAK2 V617F mutant after 48 hrs by luciferase reporter gene assay; type: functional; conditions: BaF3, 48 h
HL-60 = test: Antiproliferative activity against human HL60 cells expressing FLT3 after 48 hrs by luciferase reporter gene assay; type: functional; conditions: HL-60, 48 h
[7] = Thermodynamic solubility of the compound at pH 7; type: physicochemical; conditions: buffer, read-out: Therm_solubility
In short: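 The citrate salt (~5 mg) was made up at 5 mg/mL in pH-buffered solution, in triplicate. It was shaken 24 h at 600 rpm at room temperature, filtered (0.4 μm) and the final pH recorded. The filtrate was diluted in acetonitrile/water (1:1), centrifuged and quantified by HPLC-UV. Two determinations were made on two different batches.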

[8] = Half life in mouse liver microsomes at 5 uM; type: ADME, Microsome
In short: (§1)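 Compound at 5 μM with human, mouse or dog microsomes at 0.87 mg/mL, or rat and monkey microsomes at 1 mg/mL, in 50 mM potassium phosphate pH 7.4 with NADPH regenerating system at 37 °C.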

[9] = Half life in rat liver microsomes at 5 uM; type: ADME, Microsome; in short: as §1
[10] = Half life in dog liver microsomes at 5 uM; type: ADME, Canis lupus familiaris, Microsome; in short: as §1
Cytochrome P450 2C9 = Cytochrome P450 2C9 (Homo sapiens, UniProt P11712); test: Inhibition of CYP2C9 in human liver microsomes using diclofenac as substrate by LC-MS/MS analysis; type: ADME, Microsome
Cytochrome P450 2C19 = Cytochrome P450 2C19 (Homo sapiens, UniProt P33261); test: Inhibition of CYP2C19 in human liver microsomes using omeprazole as substrate by LC-MS/MS analysis; type: ADME, Microsome
Cytochrome P450 3A4 [11] = target: T1, Cytochrome P450 3A4; test: Inhibition of CYP3A4 in human liver microsomes using testosterone as substrate by fluorescence detection assay; type: ADME, Microsome
In short: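 Human liver microsomes at 0.25 mg/mL for CYP3A4, incubated with test compound at 0.001, 0.01, 0.1, 1.0, 5, 10 and 25 μM. IC50 is the concentration giving 50% inhibition, calculated from the decrease in metabolite formation relative to vehicle control.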

Cytochrome P450 2D6 [12] = target: T2, Cytochrome P450 2D6; test: Inhibition of CYP2D6 in human liver microsomes using dextromethorphan as substrate by fluorescence detection assay; type: ADME, Microsome
In short: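 Seven-point concentration series (0.001, 0.01, 0.1, 1.0, 5, 10 and 25 μM) incubated with human liver microsomes. IC50 is the concentration giving 50% inhibition, calculated from the decrease in metabolite formation relative to vehicle control.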

[13] = Plasma protein binding in human at 1000 ng/mL by equilibrium dialysis; type: ADME, cell-free; conditions: read-out: PPB
In short: (§2)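 Equilibrium dialysis of plasma (mouse, rat, dog, monkey, human) spiked to 1000 ng/mL final against PBS, 4 h at 37 °C; buffer side extracted with MTBE in triplicate and analyzed by LC-MS/MS.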

[14] = Plasma protein binding in monkey at 1000 ng/mL by equilibrium dialysis; type: ADME, cell-free, Macaca mulatta; conditions: rhesus monkey, read-out: PPB (converted); in short: as §2
[15] = Plasma protein binding in mouse at 1000 ng/mL by equilibrium dialysis; type: ADME, cell-free; conditions: read-out: PPB (converted); in short: as §2
[16] = Plasma protein binding in rat at 1000 ng/mL by equilibrium dialysis; type: ADME, cell-free; conditions: read-out: PPB (converted); in short: as §2
[17] = Plasma protein binding in dog at 1000 ng/mL by equilibrium dialysis; type: ADME, cell-free, Canis lupus familiaris; conditions: read-out: PPB (converted); in short: as §2
[18] = target: Cyclin-dependent kinase 9 (Homo sapiens, UniProt P50750); test: Inhibition of CDK9
[19] = Cmax in BALB/c nude mouse at 50 mg/kg, po; type: ADME, organism-based; design: dose 50 mg/kg, route oral; conditions: in vivo
In short: (§3)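 Single oral gavage at 50 (mouse, rat), 5 (dog) or 20 (monkey) mg/kg; rodents and monkeys received suspensions in 0.5% methylcellulose/0.1% Tween 80, dogs gelatin capsules. Serial blood taken 0–24 h into K3EDTA, plasma stored at −70 °C. Parameters estimated by noncompartmental analysis, n = 3 per species (mouse values from mean concentration–time data, 3 mice per time point).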

[20] = Tmax in BALB/c nude mouse at 50 mg/kg, po; type: ADME, organism-based; design: dose 50 mg/kg, route oral; conditions: in vivo
In short: (§4)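 Single oral dose by gavage as suspension in 0.5% methylcellulose/0.1% Tween 80 (mouse, rat, monkey) or in gelatin capsules (dog). Serial blood samples taken from 0 to 24 h into K3EDTA tubes; plasma stored at −70 °C until analysis. Parameters derived by noncompartmental methods. Rat, dog and monkey n = 3; mouse values estimated from mean concentration-time data, n = 3 mice per time point.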

[21] = Terminal half life in BALB/c nude mouse at 50 mg/kg, po; type: ADME, organism-based; design: dose 50 mg/kg, route oral; conditions: in vivo, read-out: beta t1/2 (converted); in short: as §4
[22] = Oral bioavailability in BALB/c nude mouse at 50 mg/kg; type: ADME, organism-based; conditions: in vivo; in short: as §3
[23] = Cmax in Wistar rat at 50 mg/kg, po; type: ADME, organism-based; design: dose 50 mg/kg, route oral; conditions: in vivo; in short: as §3
[24] = Tmax in Wistar rat at 50 mg/kg, po; type: ADME, organism-based; design: dose 50 mg/kg, route oral; conditions: in vivo; in short: as §4
[25] = Terminal half life in Wistar rat at 50 mg/kg, po; type: ADME, organism-based; design: dose 50 mg/kg, route oral; conditions: in vivo, read-out: beta t1/2 (converted); in short: as §4
[26] = Cmax in beagle dog at 5 mg/kg, po; type: ADME, organism-based, Canis lupus familiaris; design: dose 5 mg/kg, route oral; conditions: in vivo; in short: as §3
[27] = Tmax in beagle dog at 5 mg/kg, po; type: ADME, organism-based, Canis lupus familiaris; design: dose 5 mg/kg, route oral; conditions: in vivo; in short: as §4
[28] = Oral bioavailability in beagle dog at 5 mg/kg; type: ADME, organism-based, Canis lupus familiaris; conditions: in vivo; in short: as §3
[29] = Cmax in rhesus monkey at 20 mg/kg, po; type: ADME, organism-based, Macaca mulatta; design: dose 20 mg/kg, route oral; conditions: in vivo; in short: as §3
[30] = Tmax in rhesus monkey at 20 mg/kg, po; type: ADME, organism-based, Macaca mulatta; design: dose 20 mg/kg, route oral; conditions: in vivo; in short: as §4

T1 sequence (P08684 whole entry): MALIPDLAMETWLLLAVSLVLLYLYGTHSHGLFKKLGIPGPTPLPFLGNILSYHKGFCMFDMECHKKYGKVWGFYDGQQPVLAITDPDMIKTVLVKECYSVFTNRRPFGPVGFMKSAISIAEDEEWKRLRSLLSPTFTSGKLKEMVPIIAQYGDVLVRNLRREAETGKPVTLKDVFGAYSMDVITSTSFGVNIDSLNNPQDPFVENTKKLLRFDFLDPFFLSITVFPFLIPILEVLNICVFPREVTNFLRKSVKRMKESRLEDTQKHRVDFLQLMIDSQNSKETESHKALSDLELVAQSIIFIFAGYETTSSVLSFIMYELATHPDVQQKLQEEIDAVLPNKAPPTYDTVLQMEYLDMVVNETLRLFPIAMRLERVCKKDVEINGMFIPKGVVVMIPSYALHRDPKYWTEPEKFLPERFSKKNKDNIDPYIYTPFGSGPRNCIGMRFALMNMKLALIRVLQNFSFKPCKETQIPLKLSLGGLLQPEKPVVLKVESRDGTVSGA
T2 sequence (P10635 whole entry): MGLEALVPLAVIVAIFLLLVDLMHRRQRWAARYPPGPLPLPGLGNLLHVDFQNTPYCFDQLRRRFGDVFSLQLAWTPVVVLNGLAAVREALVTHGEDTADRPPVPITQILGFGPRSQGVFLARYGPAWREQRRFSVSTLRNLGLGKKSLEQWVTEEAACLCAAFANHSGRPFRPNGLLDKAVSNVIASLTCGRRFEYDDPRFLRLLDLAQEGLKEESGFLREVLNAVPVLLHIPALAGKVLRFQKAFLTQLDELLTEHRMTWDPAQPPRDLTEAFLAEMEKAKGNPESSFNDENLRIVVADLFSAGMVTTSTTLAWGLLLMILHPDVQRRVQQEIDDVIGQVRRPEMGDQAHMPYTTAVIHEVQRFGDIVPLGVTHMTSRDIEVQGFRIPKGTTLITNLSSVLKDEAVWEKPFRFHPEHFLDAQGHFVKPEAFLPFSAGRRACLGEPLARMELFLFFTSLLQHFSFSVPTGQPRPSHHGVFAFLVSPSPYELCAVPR
Chain of Cytochrome P450 2C9 (P11712 whole entry): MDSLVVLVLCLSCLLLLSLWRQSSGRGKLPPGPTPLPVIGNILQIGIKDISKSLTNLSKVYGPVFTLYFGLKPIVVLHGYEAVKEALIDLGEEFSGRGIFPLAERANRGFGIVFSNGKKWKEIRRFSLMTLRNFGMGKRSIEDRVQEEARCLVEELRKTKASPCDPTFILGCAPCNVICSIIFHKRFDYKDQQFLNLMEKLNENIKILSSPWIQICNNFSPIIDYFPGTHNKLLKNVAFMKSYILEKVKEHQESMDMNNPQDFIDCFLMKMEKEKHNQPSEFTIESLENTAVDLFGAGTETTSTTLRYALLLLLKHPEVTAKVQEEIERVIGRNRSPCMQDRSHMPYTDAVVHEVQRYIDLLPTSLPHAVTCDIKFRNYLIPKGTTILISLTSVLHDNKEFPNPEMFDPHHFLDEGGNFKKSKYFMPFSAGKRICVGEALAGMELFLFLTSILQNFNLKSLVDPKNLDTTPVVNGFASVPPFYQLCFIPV
Chain of Cytochrome P450 2C19 (P33261 whole entry): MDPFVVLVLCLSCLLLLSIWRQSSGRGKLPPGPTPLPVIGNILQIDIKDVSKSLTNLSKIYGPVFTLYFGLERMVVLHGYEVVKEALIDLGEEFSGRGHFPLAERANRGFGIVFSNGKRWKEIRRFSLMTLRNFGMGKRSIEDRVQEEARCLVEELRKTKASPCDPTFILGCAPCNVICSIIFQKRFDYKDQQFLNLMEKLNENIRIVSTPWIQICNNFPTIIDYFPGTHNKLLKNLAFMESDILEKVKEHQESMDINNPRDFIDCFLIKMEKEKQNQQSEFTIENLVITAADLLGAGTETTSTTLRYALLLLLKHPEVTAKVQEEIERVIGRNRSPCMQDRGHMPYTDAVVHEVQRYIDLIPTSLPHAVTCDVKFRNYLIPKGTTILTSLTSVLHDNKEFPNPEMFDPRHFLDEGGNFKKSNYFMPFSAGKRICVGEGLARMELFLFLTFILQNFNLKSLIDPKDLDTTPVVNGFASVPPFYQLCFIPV
Chain of Cyclin-dependent kinase 9 (P50750 whole entry): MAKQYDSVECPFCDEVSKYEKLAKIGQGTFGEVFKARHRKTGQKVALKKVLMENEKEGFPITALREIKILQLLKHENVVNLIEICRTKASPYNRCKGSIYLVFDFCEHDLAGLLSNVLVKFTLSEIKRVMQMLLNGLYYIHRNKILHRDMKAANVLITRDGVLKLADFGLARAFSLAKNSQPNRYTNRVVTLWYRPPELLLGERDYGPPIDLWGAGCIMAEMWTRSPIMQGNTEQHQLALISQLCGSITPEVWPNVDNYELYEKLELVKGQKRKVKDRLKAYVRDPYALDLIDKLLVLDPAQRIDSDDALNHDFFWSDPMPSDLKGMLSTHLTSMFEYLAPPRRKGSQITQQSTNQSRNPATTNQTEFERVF

**Q.** With `C1=C2COC/C=C/COCc3cc(ccc3OCCN3CCCC3)Nc3nccc(n3)C(=C1)O2` (mixture of isomers) [CT-1578] as the compound, how does the IC50 [1] read?
**A.** 246 nM

**Q.** And the inhibition in vivo at 105 mg/kg (Mus musculus)?
**A.** 23%

**Q.** What about the IC50 [2] of the same compound?
**A.** 7000 nM

**Q.** And the solubility kinetic [3]?
**A.** > 250 µg/mL

**Q.** And the IC50 (Cytochrome P450 3A4 [4])?
**A.** > 10000 nM

**Q.** What about the IC50 (Cytochrome P450 2D6 [5]) of the same compound?
**A.** > 10000 nM

**Q.** And the half-life [6]?
**A.** 0.45 h

**Q.** And the GI50 (BaF3)?
**A.** 250 nM

**Q.** What about the GI50 (HL-60) of the same compound?
**A.** 850 nM

**Q.** What about the solubility thermodynamic [7] of the same compound?
**A.** 880 µg/mL

**Q.** What about the half-life at 5 µM [8] of the same compound?
**A.** > 1 h

**Q.** And the half-life at 5 µM [9]?
**A.** > 1 h

**Q.** And the half-life at 5 µM [10]?
**A.** > 1 h

**Q.** What about the IC50 (Cytochrome P450 2C9) of the same compound?
**A.** > 10000 nM

**Q.** What about the IC50 (Cytochrome P450 2C19) of the same compound?
**A.** 1400 nM

**Q.** And the IC50 (Cytochrome P450 3A4 [11])?
**A.** > 10000 nM

**Q.** And the IC50 (Cytochrome P450 2D6 [12])?
**A.** > 10000 nM

**Q.** What about the fraction unbound at 1000 ng/mL [13] of the same compound?
**A.** 0.01

**Q.** And the fraction unbound at 1000 ng/mL [14]?
**A.** 0.013

**Q.** What about the fraction unbound at 1000 ng/mL [15] of the same compound?
**A.** 0.127

**Q.** What about the fraction unbound at 1000 ng/mL [16] of the same compound?
**A.** 0.127

**Q.** And the fraction unbound at 1000 ng/mL [17]?
**A.** 0.127

**Q.** What about the IC50 [18] of the same compound?
**A.** 36 nM

**Q.** And the Cmax [19]?
**A.** 1230 ng/mL

**Q.** What about the Tmax [20] of the same compound?
**A.** 0.5 h

**Q.** What about the half-life [21] of the same compound?
**A.** 0.8 h

**Q.** And the bioavailability [22]?
**A.** 34%

**Q.** What about the Cmax [23] of the same compound?
**A.** 231 ng/mL

**Q.** And the Tmax [24]?
**A.** 2.3 h

**Q.** What about the half-life [25] of the same compound?
**A.** 3.6 h

**Q.** And the Cmax [26]?
**A.** 27 ng/mL

**Q.** And the Tmax [27]?
**A.** 3 h

**Q.** What about the bioavailability [28] of the same compound?
**A.** 6%

**Q.** What about the Cmax [29] of the same compound?
**A.** 1980 ng/mL

**Q.** And the Tmax [30]?
**A.** 2 h
